# Source: PubChem BioAssay (Johns Hopkins Ion Channel Center)
# In the library only some 2.3% were active in any assay of this set; here they are far more common.
# TRPC6 act: mouse TRPC6 channel activation. HEK293-TRPC6 membrane potential dye fluorescence; stronger effect = higher value. B-score at 10 µM. 0.13% of 310,000 active. AID 2550;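 active means B-score of the integrated fluorescence ratio above library mean plus 3 SD, and starting fluorescence ratio within library mean plus 5 SD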;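 further: higher score means more depolarization so channel activation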
# TRPC6 inhibitor: inhibitors of mouse TRPC6 channel | 1.1% of 310,000 active | Q61143 | HEK293-TRPC6, membrane potential dye, ACh-evoked depolarization; stronger effect = lower value | B-score at 10 µM | AID 2553;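 active means B-score under library mean minus 3 SD, initial fluorescence not abnormally high, positive integrated signal ratio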;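 further: B-score derived from integrated fluorescence ratio over the kinetic read; more negative B-score means stronger inhibition of depolarization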
# TRPC4 act: activators of mouse TRPC4 channel; 0.49% of 310,000 active; Q9QUQ5; B-score at 10 µM; HEK293 TRPC4beta/mu-opioid, Fluo4 calcium fluorescence; stronger effect = higher value;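 active means B-score above 5 SD of library B-scores, and initial fluorescence ratio not above library mean plus 5 SD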;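 further: positive B-score marks a calcium rise read as TRPC4 activation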
# Target sequence (Q9QUQ5 whole entry, looked up): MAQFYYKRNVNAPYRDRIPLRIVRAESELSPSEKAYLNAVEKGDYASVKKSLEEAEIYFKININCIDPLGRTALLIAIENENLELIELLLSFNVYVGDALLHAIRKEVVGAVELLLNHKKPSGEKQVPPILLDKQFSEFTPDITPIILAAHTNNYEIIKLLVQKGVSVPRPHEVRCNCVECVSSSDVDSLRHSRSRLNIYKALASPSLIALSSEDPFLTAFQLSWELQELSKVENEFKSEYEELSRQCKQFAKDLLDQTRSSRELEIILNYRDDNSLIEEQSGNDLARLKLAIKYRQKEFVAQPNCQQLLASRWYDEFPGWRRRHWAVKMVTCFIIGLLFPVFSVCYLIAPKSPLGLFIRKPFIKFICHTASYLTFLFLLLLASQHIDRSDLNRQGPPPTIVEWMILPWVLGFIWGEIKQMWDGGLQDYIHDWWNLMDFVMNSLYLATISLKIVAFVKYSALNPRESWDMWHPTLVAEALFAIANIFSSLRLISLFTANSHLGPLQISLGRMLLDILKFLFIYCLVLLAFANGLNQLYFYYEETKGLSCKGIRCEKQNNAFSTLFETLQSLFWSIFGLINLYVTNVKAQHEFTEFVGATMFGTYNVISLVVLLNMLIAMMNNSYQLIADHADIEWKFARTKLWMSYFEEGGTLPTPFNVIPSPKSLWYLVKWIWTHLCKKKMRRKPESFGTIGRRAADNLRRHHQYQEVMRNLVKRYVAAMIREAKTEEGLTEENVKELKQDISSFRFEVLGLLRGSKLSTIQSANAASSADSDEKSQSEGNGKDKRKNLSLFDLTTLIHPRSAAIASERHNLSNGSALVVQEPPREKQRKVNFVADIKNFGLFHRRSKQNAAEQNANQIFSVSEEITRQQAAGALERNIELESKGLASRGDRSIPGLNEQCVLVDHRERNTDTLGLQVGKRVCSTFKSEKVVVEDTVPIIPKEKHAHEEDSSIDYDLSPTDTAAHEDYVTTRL
#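 Test system: HEK293 cells stably co-expressing mouse TRPC4beta and mu-opioid receptor | Schedule: Fluo4 dye loading 45 min at room temperature, 110 s recording | Measured by: Kinetic Fluo4 calcium fluorescence, 5 s baseline at 1 Hz | Evaluation: B score of integrated ratio | Controls: Buffer (low) and maximal DAMGO (high)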
# TRPC4 potent: allosteric potentiators of mouse TRPC4 channel | Q9QUQ5 | HEK293 TRPC4beta/mu-opioid, DAMGO EC20, Fluo-4 Ca2+ flux; stronger effect = higher value | B-score at 10 µM | 0.42% of 310,000 active;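 active means B-score of calcium response area above 5 SD of library B-scores, with initial fluorescence ratio within 5 SD of library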
# TRPC4 inh: inhibitors of mouse TRPC4 channel; B-score at 10 µM; HEK293 TRPC4beta/mu-opioid, DAMGO-evoked Fluo4 calcium flux; stronger effect = lower value; AID 2247; Q9QUQ5; 0.39% of 300,000 active;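 active means B-score over 3 SD under the library average, no early fluorescence shift, positive overall ratio signal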
#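 Assay system: Stable TRPC4beta/mu-opioid receptor HEK293 cells | Reagent: DAMGO in two steps, submaximal then maximal | Compound dosing: Single concentration per test compound | Signal: Fluo4 Ca2+ flux fluorescence | Evaluation: Per-well B score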
# TRPC4 spec 2: second selectivity test of TRPC6 inhibitors: effect on mouse TRPC4; 42% of 920 active; shares compounds with TRPC6 inhibitor; HEK293 TRPC4/MOR, membrane potential dye fluorescence; channel activated by saturating DAMGO dose; inhibition, % at 10 µM; AID 2776;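 active means compounds whose fluorescence signal differed from control wells by over 3 SD, either direction, in both duplicate plates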
# TRPC4 spec: tests whether TRPC6 inhibitors also affect mouse TRPC4; 61% of 920 active; HEK293 TRPC4/mu-opioid, membrane potential fluorescence; shares compounds with TRPC6 inhibitor; activity change, negative = inhibition, % at 10 µM;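 active means rise or fall in signal beyond 3 SD of buffer-only wells in both replicate plates, either sign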;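 further: integrated kinetic ratio of fluorescence range over baseline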
# HEK293 MPD ctr 2-1: second counter-screen for TRPC6 inhibitors: parental HEK293 cells. parental HEK293 membrane potential dye fluorescence; maximal acetylcholine challenge after compound addition. shares compounds with TRPC6 inhibitor. signal change vs control, % at 10 µM. AID 2779. 31% of 920 active;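 active means membrane potential signal moving either way by over 3 SD of the maximum-effect control, in both duplicate plates, meaning non-specific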
# HEK293 MPD ctr-1: checks TRPC6 inhibitor effects in parental HEK293 cells | shares compounds with TRPC6 inhibitor | parental HEK293 membrane potential dye fluorescence | membrane potential signal change, % at 10 µM | AID 2780 | 60% of 920 active;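 active means membrane potential signal shifting up or down by more than 3 SD of buffer-only wells, on both duplicate plates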
# HEK293 MPD ctr-2: parental HEK293 nonspecific activity of TRPC6 modulators; shares compounds with TRPC6 inhibitor; membrane potential dye fluorescence; membrane potential signal change, % at 10 µM; 51% of 2,400 active;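 active means membrane potential signal moves up or down beyond 5 SD from buffer-only wells, on both duplicate plates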
# HEK293 MPD ctr 2-2: second check of TRPC6 modulator effects in parental HEK293 cells; AID 488926; inhibition, % at 10 µM; shares compounds with TRPC6 inhibitor; 14% of 2,400 active; membrane potential dye fluorescence; after compound, maximal acetylcholine stimulation;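 active means membrane potential signal drops by more than 5 SD from the mean control signal, in both duplicate plates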
# TRPC4/MOR mod: mouse TRPC4 off-target activity of TRPC6 modulators; shares compounds with TRPC6 inhibitor; HEK293 TRPC4/mu-opioid, membrane potential fluorescence; percent change from control (negative = decrease, positive = increase), % at 10 µM; 69% of 2,400 active; AID 488927;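 active means membrane potential signal moved up or down beyond 5 SD of buffer control wells, in both duplicate plates, actives on both sides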
# TRPC4/MOR inh 2: mouse TRPC4 off-target activity of TRPC6 modulators, second screen. shares compounds with TRPC6 inhibitor. HEK293 TRPC4/mu-opioid, membrane potential dye fluorescence; stimulated with maximal-effect DAMGO. inhibition, % at 10 µM. 55% of 2,400 active;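 active means drop in membrane potential signal beyond 5 SD of the control wells in both duplicate plates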;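 further: TRPC4 counter screen for TRPC6 hits run under conditions tuned for TRPC6 not TRPC4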
# TRPC6 inh conf: mouse TRPC6 inhibitor confirmation. shares compounds with TRPC6 inhibitor. HEK293-TRPC6, membrane potential dye, ACh-evoked depolarization. inhibition, % at 10 µM. 43% of 3,300 active;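 active means fluorescence ratio falls more than 5 SD below the full-stimulation control mean, in both duplicate runs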;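 further: integrated fluorescence ratio of peak minus minimum over baseline after agonist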
# TRPC6 act confirm: mouse TRPC6 activator confirmation; shares compounds with TRPC6 inhibitor; HEK293-TRPC6 membrane potential dye fluorescence, FDSS; activation, % at 10 µM; 11% of 2,800 active; AID 488961;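 active means ratio signal rise beyond 5 SD above unstimulated control wells' mean, seen in both duplicate runs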
# Numbers stand for hits; - = inactive; . = no result shown.
SMILES,TRPC6 act,TRPC6 inhibitor,TRPC4 act,TRPC4 potent,TRPC4 inh,HEK293 MPD ctr-2,HEK293 MPD ctr 2-2,TRPC4/MOR mod,TRPC4/MOR inh 2,TRPC6 inh conf,TRPC6 act confirm,others
O=C(CCNS(=O)(=O)c1ccc2[nH]c(=O)oc2c1)Nc1ccccc1,-,-,-,-,-,.,.,.,.,.,.,
c1ccc2c(N3CCCCCC3)nc(-c3ccncc3)nc2c1,-,-,-,-,-,.,.,.,.,.,.,
Clc1ccc(SCCCCN2CCNCC2)cc1,-,-7.5,-,14,-,.,.,.,.,-,-,TRPC4 spec 2=67%;TRPC4 spec=-;HEK293 MPD ctr 2-1=-;HEK293 MPD ctr-1=2.5%
CN(C)CCCN(C(=O)c1ccco1)c1nc(-c2ccc(Cl)cc2)cs1,-,-7.3,-,-,-6,.,.,.,.,-,-,TRPC4 spec 2=12%;TRPC4 spec=-;HEK293 MPD ctr 2-1=-;HEK293 MPD ctr-1=-152%
CC1CCC(NC(=O)CCn2ccc3cc(S(=O)(=O)N4CCCC4)ccc32)CC1 (stereo not given),-,-,-,-,-,.,.,.,.,.,.,
COc1ccccc1C(CNC(=O)C(C)(C)Oc1ccc(Cl)cc1)N1CCCC1 (stereo not given),-,-5.7,-,-,-,194%,-,33%,42%,52%,.,
CCOC(=O)c1c(C)n(C)c2ccc(O)c(CN3CCC(C)CC3)c12,-,-9.4,-,-,-,-140%,-,-18%,73%,64%,-,
O/C(=C\c1nc2ccccc2nc1/C=C(\O)c1ccccc1)c1ccccc1,13,-,-,-,-,268%,-,-,-,-,-,
COc1ccc(CC(=O)Nc2nnc(C(C)(C)C)s2)cc1OC,-,-,-,-,-,.,.,.,.,.,.,
CCCCCCCCCCCCOC(=O)C[N+](C)(C)C,-,-6.93,-,-,-6,.,.,.,.,56.0%,-,TRPC4 spec 2=-;TRPC4 spec=0.8%;HEK293 MPD ctr 2-1=323.5%;HEK293 MPD ctr-1=-
O=C(CCc1ccc(S(=O)(=O)N2CCOCC2)cc1)N1CCc2ccccc2C1,-,-,-,-,-,.,.,.,.,.,.,
COC(=O)C1=NN(C(=O)c2ccccc2)C(O)(c2ccc([N+](=O)[O-])cc2)C1 (stereo not given),-,-,-,-,-,.,.,.,.,.,.,
CCCCCCOC(=O)C(C#N)c1nc2ccccc2nc1N1CCN(CC)CC1 (stereo not given),-,-5.33,-,-,-,-,-,-29.0%,70.5%,-,-,
CSc1ccc(S(=O)(=O)N2CCN(Cc3ccc4c(c3)OCO4)CC2)cc1,-,-4.98,-,-,-,-,-,-,-,39.5%,-,
Cc1nnc2ccc(-c3cccc(NC(=O)c4ccc(Br)o4)c3)nn12,-,-,-,-,-,.,.,.,.,.,.,
CN(C)CCCN(C(=O)c1cc(Cl)sc1Cl)c1nc2cc3c(cc2s1)OCO3,-,-5.1,-,-,-,-,55%,-,91%,61%,-,
CN1CCCCc2c1nc1ccccc1c2N (tested in a mixture with another compound),-,-8.6,-,-,-7,.,.,.,.,86.6%,-,TRPC4 spec 2=4.5%;TRPC4 spec=-18.8%;HEK293 MPD ctr 2-1=-;HEK293 MPD ctr-1=-251.5%
Cc1c(C(=O)OCCN2CCCCC2)oc2ccccc12,-,-8.6,-,-,-,.,.,.,.,-,.,TRPC4 spec 2=-;TRPC4 spec=10%;HEK293 MPD ctr 2-1=-;HEK293 MPD ctr-1=15%
O=C(Cn1[nH]c(=O)c2ccccc2c1=O)OCC(=O)N1CCCc2ccccc21,-,-,-,-,-,.,.,.,.,.,.,
O=[N+]([O-])c1cc(/C=N/n2cnnc2)ccc1N1CCCC1,-,-5.2,-,-,-,-76%,-,-15%,-,-,-,
O=C(Cc1cc(=O)[nH]c(=O)[nH]1)NCc1ccccc1,-,-,-,-,-,.,.,.,.,.,.,
CCCCCCCCOC(=O)C[N+](C)(C)C/C=C(/C)Cl,-,-7.56,-,-,-,.,.,.,.,61.5%,-,TRPC4 spec 2=-;TRPC4 spec=0.1%;HEK293 MPD ctr 2-1=-;HEK293 MPD ctr-1=2.3%
Cc1cc(C)n2nc(C(=O)N/N=C/c3ccccc3Cl)nc2n1,-,-,-,-,-,.,.,.,.,.,.,
Oc1c(C(Nc2ccccn2)c2ccccn2)ccc2cccnc12 (stereo not given),-,-6.2,-,-,-,-,-,9.5%,-,40%,-,
O=C(CN(Cc1ccc(Br)cc1)S(=O)(=O)c1ccccc1)NCC1CCCO1 (stereo not given),-,-,-,-,-,.,.,.,.,.,.,
SMILES,TRPC6 act,TRPC6 inhibitor,TRPC4 act,TRPC4 potent,TRPC4 inh,HEK293 MPD ctr-2,HEK293 MPD ctr 2-2,TRPC4/MOR mod,TRPC4/MOR inh 2,TRPC6 inh conf,TRPC6 act confirm,others
S=C(NCCc1ccccc1)NCCc1ccccc1,-,-,-,-,-,.,.,.,.,.,.,
CN(C)CCCN(C(=O)c1ccc(Br)s1)c1nc2cc3c(cc2s1)OCCO3,-,-6.4,63,-,-,-,-,-14%,82%,60%,-,
Cc1cc(C)c(S(=O)(=O)Nc2cccc(C(=O)O)c2)cc1S(=O)(=O)Nc1cccc(C(=O)O)c1,-,-,-,-,-,.,.,.,.,.,.,
O=C(c1cccc(S(=O)(=O)N2CCCCCC2)c1)N1CCN(c2ccccc2)CC1,-,-5.2,-,-,-,106%,-,19%,-,-,.,
N=c1c(C(=O)NCc2ccccc2)cc2c(=O)n3ccccc3nc2n1Cc1ccco1,-,-,-,-,-,.,.,.,.,.,.,
NNC(=O)c1cc(-c2ccc(N)cc2)nc2ccc(Br)cc12,-,-,-,-,-,.,.,.,.,.,.,
COC(=O)CSc1nc(-c2ccc(F)cc2)cc(C(F)(F)F)n1,-,-,-,-,-,.,.,.,.,.,.,
N#Cc1nc(Cc2cccc3ccccc23)oc1NCCN1CCCCC1,-,-5.2,-,-,-,106%,-,10%,63%,-,.,
